From ChEMBL document CHEMBL2424550, “Discovery of cyclic sulfoxide hydroxyethylamines as potent and selective β-site APP-cleaving enzyme 1 (BACE1) inhibitors: structure based design and in vivo reduction of amyloid β-peptides” (Bioorg Med Chem Lett, 2013)

Experiments:
[1] = Lipophilicity, log P of the compound; type: physicochemical; details: octanol/water
[2] = Dissociation constant, pKa of the compound; type: physicochemical
Summary of the method: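 Measured by multi-wavelength UV spectroscopy across a linear pH gradient of 2–12 units.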

[3] = Apparent permeability of the compound in MDCK cells expressing human MDR1; type: ADME, cell-based, Canis lupus familiaris; details: dog
Summary of the method: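 Apparent permeability (Papp, […]) measured across MDR1-MDCK cell monolayers transfected with human MDR1.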

Brain [4] = assay: Drug level in APP51/16 transgenic female mouse brain at 100 umol/kg, po after 4 hrs; type: ADME, organism-based; details: in vivo
Summary of the method: (§1)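 APP51/16 transgenic mice received an oral suspension in water with 2% cremophor. Parent inhibitor measured 4 h post-dose in blood (nmol/mL) and brain (nmol/g).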

[5] = Drug level in APP51/16 transgenic female mouse blood at 100 umol/kg, po after 4 hrs; type: ADME, organism-based; details: whole blood, read-out: Drug uptake; summary of the method: as §1
[6] = Clearance in mouse liver microsomes; type: ADME, Microsome; details: read-out: CLH
Summary of the method: (§2)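 Compounds incubated at 37 °C with human or mouse liver microsomes.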

[7] = Clearance in human liver microsomes; type: ADME, Microsome; details: read-out: CLH; summary of the method: as §2
Brain [8] = assay: Drug level in APP51/16 transgenic male mouse brain at 180 umol/kg, po after 4 hrs; type: ADME, organism-based; details: in vivo
Summary of the method: (§3)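 Inhibitor given orally to APP51/16 transgenic mice as a suspension in water with 2% cremophor; ritonavir (12.5 mg/kg po, 0.5 h before inhibitor) where noted. Blood concentration (nmol/mL) and brain concentration (nmol/g) determined 4 h after dosing.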

[9] = Drug level in APP51/16 transgenic male mouse blood at 180 umol/kg, po after 4 hrs; type: ADME, organism-based; details: whole blood, read-out: Drug uptake; summary of the method: as §3
[10] = Bioavailability in mouse; type: ADME, organism-based; details: in vivo
[11] = Clearance in mouse; type: ADME, organism-based; details: in vivo
Brain [12] = assay: Drug level in APP51/16 transgenic male mouse brain at 60 umol/kg, po after 4 hrs; type: ADME, organism-based; details: in vivo; summary of the method: as §3
Brain [13] = assay: Drug level in APP51/16 transgenic male mouse brain at 100 umol/kg, po after 4 hrs; type: ADME, organism-based; details: in vivo; summary of the method: as §3
[14] = Drug level in APP51/16 transgenic male mouse blood at 100 umol/kg, po after 4 hrs; type: ADME, organism-based; details: whole blood, read-out: Drug uptake; summary of the method: as §3
[15] = Drug level in APP51/16 transgenic male mouse blood at 60 umol/kg, po after 4 hrs; type: ADME, organism-based; details: whole blood, read-out: Drug uptake; summary of the method: as §3

CC(C)(C)c1cccc(CN[C@H]2CS(=O)(=O)C[C@@H](Cc3cc(F)c(N)c(OC(C(F)(F)F)C(F)(F)F)c3)[C@@H]2O)c1
logP [1]: 5.1 | pKa [2]: 5.7 | Papp [3]: 4 ×10⁻⁶ cm/s

[2H]C([2H])(N[C@H]1C[S@+]([O-])C[C@@H](Cc2cc(F)c(N)c(O[C@H](COC)C(F)(F)F)c2)[C@@H]1O)c1cccc(C(C)C)c1
Drug uptake (Brain [4]): 0.3 nmol/g | concentration at 4 h [5]: 1500 nM | microsomal CLint [6]: 660 µL/min/mg | microsomal CLint [7]: 600 µL/min/mg | logP [1]: 3.7

COC[C@@H](Oc1cc(C[C@@H]2C[S@@+]([O-])C[C@H](N[C@H](C)c3cccc(C(C)(C)C)c3)[C@H]2O)cc(F)c1N)C(F)(F)F
Drug uptake (Brain [4]): 0.7 nmol/g | concentration at 4 h [5]: 5400 nM | microsomal CLint [6]: 730 µL/min/mg | microsomal CLint [7]: 600 µL/min/mg | Papp [3]: 17 ×10⁻⁶ cm/s

COC[C@@H](Oc1cc(C[C@@H]2C[S@@+]([O-])C[C@H](NCc3cc(C(C)(C)C)ccc3F)[C@H]2O)cc(F)c1N)C(F)(F)F
microsomal CLint [6]: 580 µL/min/mg | microsomal CLint [7]: 400 µL/min/mg | logP [1]: 4.1 | Papp [3]: 24 ×10⁻⁶ cm/s

COC[C@@H](Oc1cc(C[C@@H]2C[S@@+]([O-])C[C@H](NCc3cccc(C(C)(C)CO)c3)[C@H]2O)cc(F)c1N)C(F)(F)F
microsomal CLint [6]: 210 µL/min/mg | microsomal CLint [7]: 80 µL/min/mg | logP [1]: 3.4 | Papp [3]: 10 ×10⁻⁶ cm/s

COC[C@@H](Oc1cc(C[C@@H]2C[S@@+]([O-])C[C@H](NCc3cccc(C(C)(C)O)c3)[C@H]2O)cc(F)c1N)C(F)(F)F
microsomal CLint [6]: 150 µL/min/mg | microsomal CLint [7]: 40 µL/min/mg | Papp [3]: 8 ×10⁻⁶ cm/s

COC[C@@H](Oc1cc(C[C@@H]2C[S@@+]([O-])C[C@H](NCc3cccc(OC(C)C)c3)[C@H]2O)cc(F)c1N)C(F)(F)F
microsomal CLint [6]: 190 µL/min/mg | microsomal CLint [7]: 280 µL/min/mg | logP [1]: 3.6 | Papp [3]: 21 ×10⁻⁶ cm/s

COC[C@@H](Oc1cc(C[C@@H]2C[S@@+]([O-])C[C@H](NCc3cccc(OC(F)(F)F)c3)[C@H]2O)cc(F)c1N)C(F)(F)F
microsomal CLint [6]: 180 µL/min/mg | microsomal CLint [7]: 300 µL/min/mg | logP [1]: 3.7 | Papp [3]: 31 ×10⁻⁶ cm/s

COC[C@@H](Oc1cc(C[C@@H]2C[S@@+]([O-])C[C@H](NCc3cnn(CC(C)(C)C)c3)[C@H]2O)cc(F)c1N)C(F)(F)F
microsomal CLint [6]: 380 µL/min/mg | microsomal CLint [7]: 140 µL/min/mg | logP [1]: 2.9 | Papp [3]: 10 ×10⁻⁶ cm/s

COC[C@@H](Oc1cc(C[C@@H]2C[S@@+]([O-])C[C@H](NCc3cc(CC(C)(C)C)on3)[C@H]2O)cc(F)c1N)C(F)(F)F
microsomal CLint [6]: 510 µL/min/mg | microsomal CLint [7]: 580 µL/min/mg | logP [1]: 3.1 | pKa [2]: 4.9 | Papp [3]: 19 ×10⁻⁶ cm/s

COC[C@@H](Oc1cc(C[C@@H]2C[S@@+]([O-])C[C@H](NCc3cc(C(C)(C)C)ccn3)[C@H]2O)cc(F)c1N)C(F)(F)F
microsomal CLint [6]: 400 µL/min/mg | microsomal CLint [7]: 140 µL/min/mg | logP [1]: 3.5 | Papp [3]: 19 ×10⁻⁶ cm/s

CC(C)(C)c1cccc(CN[C@H]2C[S@+]([O-])C[C@@H](Cc3cc(F)c(N)c(OC(C(F)(F)F)C(F)(F)F)c3)[C@@H]2O)c1
Drug uptake (Brain [8]): 0.8 nmol/g | concentration at 4 h [9]: 900 nM | bioavailability [10]: 14% | clearance [11]: 129 mL/min/kg | logP [1]: 5.2 | pKa [2]: 6.7 | Papp [3]: 18 ×10⁻⁶ cm/s

CC(C)(C)c1cccc(CN[C@H]2C[S@@+]([O-])C[C@@H](Cc3cc(F)c(N)c(OC(C(F)(F)F)C(F)(F)F)c3)[C@@H]2O)c1
logP [1]: 4.9 | Papp [3]: 11 ×10⁻⁶ cm/s

COc1cc(C[C@@H]2C[S@@+]([O-])C[C@H](NCc3cccc(C(C)(C)C)c3)[C@H]2O)cc(F)c1N
logP [1]: 3.5 | Papp [3]: 22 ×10⁻⁶ cm/s

CC(C)(C)c1cccc(CN[C@H]2C[S@+]([O-])C[C@@H](Cc3cc(F)c(N)c(OCC(F)(F)F)c3)[C@@H]2O)c1
Drug uptake (Brain [12]): 0.4 nmol/g | Drug uptake (Brain [13]): 0.7 nmol/g | Drug uptake (Brain [8]): 1.3 nmol/g | concentration at 4 h [14]: 2600 nM | concentration at 4 h [15]: 800 nM | concentration at 4 h [9]: 6100 nM | logP [1]: 4.3 | Papp [3]: 19 ×10⁻⁶ cm/s

COC[C@@H](Oc1cc(C[C@@H]2C[S@@+]([O-])C[C@H](NCc3cccc(C(C)(C)C)c3)[C@H]2O)cc(F)c1N)C(F)(F)F
Drug uptake (Brain [12]): 0.1 nmol/g | Drug uptake (Brain [13]): 0.2 nmol/g | Drug uptake (Brain [8]): 0.7 nmol/g | concentration at 4 h [14]: 1000 nM | concentration at 4 h [15]: 300 nM | concentration at 4 h [9]: 3800 nM | microsomal CLint [6]: 480 µL/min/mg | microsomal CLint [7]: 500 µL/min/mg | logP [1]: 3.9 | Papp [3]: 18 ×10⁻⁶ cm/s

CC(C)(C)c1cccc(CN[C@H]2C[S@+]([O-])C[C@@H](Cc3cc(F)c(N)c(O[C@H](CO)C(F)(F)F)c3)[C@@H]2O)c1
logP [1]: 3.7 | Papp [3]: 16 ×10⁻⁶ cm/s

CC(C)(C)c1cccc(CN[C@H]2C[S@+]([O-])C[C@@H](Cc3cc(O)c(N)c(F)c3)[C@@H]2O)c1
Papp [3]: 9 ×10⁻⁶ cm/s

COC[C@@H](Oc1cc(C[C@@H]2C[S+]([O-])C[C@H](N)[C@H]2O)cc(F)c1N)C(F)(F)F (stereo not given in full)
microsomal CLint [6]: 180 µL/min/mg | microsomal CLint [7]: 190 µL/min/mg

[2H]C([2H])(N[C@H]1C[S@+]([O-])C[C@@H](Cc2cc(F)c(N)c(O[C@H](COC)C(F)(F)F)c2)[C@@H]1O)c1cccc(C(C)(C)C)c1
Drug uptake (Brain [12]): 0.1 nmol/g | concentration at 4 h [15]: 400 nM | microsomal CLint [6]: 530 µL/min/mg | microsomal CLint [7]: 600 µL/min/mg | Papp [3]: 19 ×10⁻⁶ cm/s

COC[C@@H](Oc1cc(C[C@@H]2C[S@@+]([O-])C[C@H](NCc3cccc(C(C)C)c3)[C@H]2O)cc(F)c1N)C(F)(F)F
Drug uptake (Brain [4]): 0.2 nmol/g | concentration at 4 h [5]: 1600 nM | microsomal CLint [6]: 550 µL/min/mg | microsomal CLint [7]: 690 µL/min/mg | logP [1]: 3.7 | Papp [3]: 20 ×10⁻⁶ cm/s
